# According to the EternaBench riboswitch data:
# Test system: MS2 coat protein
# Experiment: apparent Kd, MS2 coat protein; higher = weaker binding; RNA-MaP array
# Method in brief: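 The designed RNAs, transcribed from sequenced DNA templates on an Illumina sequencing chip, were incubated with fluorescently labeled MS2 coat protein at room temperature. Protein ranged from 1.5 nM to 3 μM, with 0.8–1.5 h incubation at the lowest and 10–20 min at the highest concentrations, in Tris-HCl pH 7.5 buffer with KCl, MgCl2, BSA, DTT, tRNA and Tween20, with or without input ligand. The median of per-cluster binding-curve fits gives the apparent Kd, and designs measured on fewer than 10 clusters were excluded.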
# [1] = designed as: ON switch for flavin mononucleotide, no ligand
# [2] = ligand present: flavin mononucleotide, designed as: ON switch for flavin mononucleotide
# [3] = designed as: OFF switch for flavin mononucleotide, no ligand
# [4] = ligand present: flavin mononucleotide, designed as: OFF switch for flavin mononucleotide
# [5] = designed as: OFF switch for theophylline, no ligand
# [6] = ligand present: theophylline, designed as: OFF switch for theophylline
Sequence,apparent Kd [1],apparent Kd [2],apparent Kd [3],apparent Kd [4],further results
CAGUUACAUGAGGAUCACCCAUGUUUUUAACGCAGAGGAUAUCCGGUGGUUAAUGGCUCAGGAGAAGGCUGUGGUC,0.0163 µM,0.00937 µM,,,
CUCCUGGCAGGAUAUACAUGAGGAUCACCCAUGUUCCGAGCGUCCCAAACGACACGGUGUAGAAGGGCCAAGAU,,,0.0128 µM,0.0173 µM,
CACGGCAUUGAGAAGGGAGUGACAUGGAACUGCUCAGGAUAUCAACACACAUUGUUAAAGAAAACAUGAGGAUCACCCAUGUUC,0.0112 µM,0.00928 µM,,,
UAUUGUUUAGGAUAUACAUGAGGAUCACCCAUGUCAACGACCGUUAUAAAAUCUAAGUGUAGAAGGAAACGCCC,,,0.0135 µM,0.0121 µM,
ACUCUAAGAUGAGGAUAUCACAUCUUAUCGCCACGGUGGCUUCACAUGAGGAUCACCCAUGUAUGUGAGAAGGCAUUUCCGGAC,,,0.0241 µM,0.0207 µM,
AAUCGCAAUUGAGGAUAUUGAACUGAAUUGGCCACAUGAGGAUCACCCAUGUGACCUGUCUCCGUCAAGAAGGCAAUGUGGUGG,0.00561 µM,0.00481 µM,,,
GGUUCGCAUGUAGGAUAUCGCAAUAUAAACAUGAGGAUCACCCAUGUAACAAUGUAAACGGACAACGAGAAGGACAUCAACUCC,0.0446 µM,0.0228 µM,,,
GCUAGUUCACAGAAGGCGUCCGUGGGUGGCGCCUUACAUGAGGAUCACCCAUGUCAACCGUGCGACGAGGAUAUGUCAAUCGCA,,,0.0225 µM,0.0216 µM,
UCAUCUGGGUCUUUGGUGCACAUGAGGAUCACCCAUGUAACUUAGGAUAUUAGUUAUGAUAUGAUUAAGAAGGAAGUCGCUAUU,,,0.0152 µM,0.0169 µM,
CACGGAAAUCAGAAGGCGCCUACACACGCAUUGCGAGGAUAUGACCGGUCGGUCCACAUGAGGAUCACCCAUGUUAACUAACGC,0.0163 µM,0.0122 µM,,,
UCGGACGGAGGAUAUACUAUGACUCCCACGGCAUGUUACGCACAUGAGGAUCACCCAUGUAGAAGGCCGCCUAA,,,0.00427 µM,0.00741 µM,
ACCUAAGCCACAGAUACCAGAGUAAUAGGCCAAUUUCAAAACAUGAGGAUCACCCAUGUACUCCCUUGGCAGCUGCGAAUCGAAA,,,,,apparent Kd [5]: 0.0109 µM; apparent Kd [6]: 0.0152 µM
GCUGUAGAAGGAUAUCACAGGAUGGACAUGAGGAUCACCCAUGUUCUUUACUCCGCACCUUGAGAAGGUCUAAGUC,,,0.00627 µM,0.00588 µM,
ACCCGACAAGUGAGGAUAUUGAUAAGAGGAGCUUACAAGAAGGCACAUGAGGAUCACCCAUGUAUUAAGUGAAG,,,0.00797 µM,0.0098 µM,
UCGGUUCGCGGAGGAUAUACUUCACUUCAGGAAGUAGAAGGCCGGCGGUGCUAAGGGUCACAUGAGGAUCACCCAUGUCUUCAC,0.0306 µM,0.0207 µM,,,
UUCCCUGCUUAGGAUAUCUAGACAAGACGGUCAAGAGAAGGAAGUACAUGAGGAUCACCCAUGUUUAGCAUGAA,,,0.0105 µM,0.0142 µM,
UUUACCGACACAGAUCACUAAAACCUUGAUACCAGUCCCAGUGGCGACCCUUGGCAGCAAUAUACAUGAGGAUCACCCAUGUGCA,,,,,apparent Kd [5]: 0.0147 µM; apparent Kd [6]: 0.0167 µM
CAGUGAGAGUCGGCCGCCACUUAACGCAAGUAGCGCAACCCAAAACAUGAGGAUCACCCAUGUCGAAGGACCGGGACAAUGAGCG,,,,,"apparent Kd (designed as: ON switch for tryptophan, no ligand): 0.0129 µM; apparent Kd (ligand present: tryptophan, designed as: ON switch for tryptophan): 0.0122 µM"
UACAUGAACGUCAGGAUAUUGGUAUAUUACCUAGCCAAGAAGGGACAUGAGGAUCACCCAUGUAUUCGGUCCAA,,,0.0252 µM,0.0652 µM,
UUUUUCCUGUAUAUCGGUACAUGAGGAUCACCCAUGUUCCCAGAGGAUAUUUGAUGGUGGGUAACAAAGAAGGCUGGCUACAGG,0.0206 µM,0.00931 µM,,,
GCGCGCGUAGUCAGGAUAUGGUAUAAGUAACUUGGCCAGAAGGGACAUGAGGAUCACCCAUGUGCAUUGCUAGC,,,0.00916 µM,0.00947 µM,
ACAAUCACAUGAGGAUCACCCAUGUUAGACAGGGUCAAUGUGAAGGAUAUGAACAAUGAAAAUACUCAGAAGGUCAUAUUGAAA,0.192 µM,0.0274 µM,,,
GCGUGGCACUGCAUACACACAUGAGGAUCACCCAUGUAUAGUAGAAGGUUCUUCAGCGGGAACAGAAAGGAUAUACUGAUAGAU,0.00774 µM,0.00742 µM,,,
UCGUGCAGUGAGGAUAUCCCGAAGGCUUCCAUUGGAGAAGGCACUACAUGAGGAUCACCCAUGUGGCUUGAUAA,,,0.044 µM,0.0565 µM,
UAUCACUGGCAGAAGGUUCUCGGAAGCGAUGGUACUCUAUACAUGAGGAUCACCCAUGUCUACGGAAAGGAUAUGCCAUUGCGA,,,0.07 µM,0.176 µM,
UGGUCACAUGAGGAUCACCCAUGUAAGGAUAUCCGCGCCAUAGAGGAAAAGACGGUAUGGAGAAGGUACAGCUU,,,0.0299 µM,0.0269 µM,
